This passage reports Activity and fold change (FC) results from ChEMBL document CHEMBL1152384, “First steps in the direction of synthetic, allosteric, direct inhibitors of thrombin and factor Xa” (Bioorg Med Chem Lett, 2009).

Active and inactive are the calls of the source. The calls are words filed in the database; no cut-off is given here. A value given as a limit tells only on which side of the number the result lay.

Experiment [1] addresses Prothrombin (Homo sapiens) (UniProt P00734). In words: Inhibition of human thrombin assessed as residual activity at 2.9 mM by spectrophotometry. Put shortly: (§1)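 Thrombin activity read spectrophotometrically as the initial rate of hydrolysis of the chromogenic substrate Spectrozyme TH, with and without benzofuran inhibitor. Residual activity is expressed relative to the uninhibited enzyme.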

Experiment [2] shares this target. Kind of experiment: Inhibition of human thrombin assessed as residual activity at 400 uM by spectrophotometry. Put shortly: as §1
Experiment [3] addresses Coagulation factor X (Homo sapiens) (UniProt P00742). Kind of experiment: Inhibition of human factor 10a assessed as residual activity at […] by spectrophotometry. Put shortly: (§2)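 Factor Xa activity followed by spectrophotometric measurement of the initial rate of hydrolysis of the chromogenic substrate S-2772, with and without benzofuran inhibitor. Residual activity is taken relative to the uninhibited enzyme.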

The target is the same in experiment [4]. In words: Inhibition of human factor 10a assessed as residual activity at 2.6 mM by spectrophotometry. Put shortly:
as §2

Experiment [5] has the same target. Kind of experiment: Inhibition of human factor 10a assessed as decrease in catalytic rate per uM of S-2772 hydrolysis at 2.6 mM by Michaelis-Menten analysis relative to control. Put shortly: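 Factor Xa kinetics: initial rates of S-2772 hydrolysis measured spectrophotometrically at pH 7.4 and 25 °C over a range of substrate levels, with and without inhibitor. The hyperbolic dependence of rate on substrate was fitted to obtain KM and VMAX. Catalytic rate was compared with the inhibitor-free reaction.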

For experiment [6], the target named is Prothrombin (Homo sapiens) (UniProt P00734). Kind of experiment: Inhibition of human thrombin assessed as residual activity at 4.3 mM by spectrophotometry. The method, boiled down: as §1
Experiment [7] shares this target. Kind of experiment: Inhibition of human thrombin assessed as residual activity at < 4.3 mM by spectrophotometry. Put shortly: as §1
In experiment [8] the target is Coagulation factor X (Homo sapiens) (UniProt P00742). Kind of experiment: Inhibition of human factor 10a assessed as residual activity at < 4.3 mM by spectrophotometry. Put shortly: as §2
Chain of Coagulation factor X (Homo sapiens) (P00742 41-179 limits assumed): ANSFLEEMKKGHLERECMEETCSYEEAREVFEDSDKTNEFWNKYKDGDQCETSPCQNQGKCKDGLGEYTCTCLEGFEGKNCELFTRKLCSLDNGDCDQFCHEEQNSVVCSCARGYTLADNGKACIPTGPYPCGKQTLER
Chain of Coagulation factor X (Homo sapiens) (P00742 235-488 limits assumed): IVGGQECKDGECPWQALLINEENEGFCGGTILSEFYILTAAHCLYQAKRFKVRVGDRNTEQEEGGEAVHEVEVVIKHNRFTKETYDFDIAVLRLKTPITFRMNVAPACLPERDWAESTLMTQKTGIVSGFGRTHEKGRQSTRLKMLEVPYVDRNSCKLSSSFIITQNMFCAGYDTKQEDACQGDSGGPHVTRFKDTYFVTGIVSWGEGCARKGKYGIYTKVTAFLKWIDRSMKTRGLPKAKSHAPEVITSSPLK

Regarding `Cc1oc2cc(O)c(O)cc2c1C(=O)O`, the Activity in experiment [1] was > 40%. Also, the outcome in experiment [2] and in experiment [3] was Active.
As for `COc1cc2oc(C)c(C(=O)O)c2cc1OS(=O)(=O)O`, the Activity is > 40% in experiment [1] and 42% in experiment [4]. In addition, the result in experiment [2] and in experiment [3] was Active.
Consider `COc1cc2c(C(=O)O)c(C)oc2cc1OS(=O)(=O)O`, for which the figures for the Activity in experiment [1] and in experiment [4] were > 40% and 86%, respectively. The result in experiment [2], in experiment [3] and in experiment [6] was Active. The fold change (FC) in experiment [5] was 3.6.
For the compound `COc1cc2oc(C)c(CCC(=O)O)c2cc1O`, the Activity in experiment [1] and in experiment [4] was > 40% throughout. Also, the outcome in experiment [2] and in experiment [3] was Active.
As to `COc1cc2oc(C)c(COS(=O)(=O)O)c2cc1OS(=O)(=O)O`, the outcome in experiment [7] and in experiment [8] was inactive.
With `Cc1oc2cc(OS(=O)(=O)O)c(OS(=O)(=O)O)cc2c1C(=O)O`, the Activity in experiment [1] was > 40%; in experiment [4], 75%. In addition, the result in experiment [2] and in experiment [3] was Active.
As to `COc1cc2oc(C)c(C(=O)O)c2cc1O`, in experiment [1], the Activity is > 40%. Besides, the result in experiment [2] and in experiment [3] was Active.
Regarding `CCOC(=O)c1c(C)oc2cc(O)c(O)cc12`, the outcome in experiment [7] and in experiment [8] was inactive.
For `CCOC(=O)c1c(C)oc2cc(OC)c(O)cc12`, the result in experiment [7] and in experiment [8] was inactive.
For `COc1cc2oc(C)c(CCC(=O)O)c2cc1OS(=O)(=O)O`, the Activity in experiment [1] is > 40%. Besides, the outcome in experiment [2] and in experiment [3] was Active.
Consider `CCOC(=O)CCc1c(C)oc2cc(OC)c(OS(=O)(=O)O)cc12`, for which the outcome in experiment [7] and in experiment [8] was inactive.
As for `CCOC(=O)c1c(C)oc2cc(OS(=O)(=O)O)c(OC)cc12`, the result in experiment [7] and in experiment [8] was inactive.
For the compound `COc1cc2oc(C)c(CO)c2cc1O`, the result in experiment [7] and in experiment [8] was inactive.
On to `CCOC(=O)c1c(C)oc2cc(O)c(OC)cc12`, for which the result in experiment [7] and in experiment [8] was inactive.
With `CCOC(=O)c1c(C)oc2cc(OS(=O)(=O)O)c(OS(=O)(=O)O)cc12`, the result in experiment [7] and in experiment [8] was inactive.
In the case of `CCOC(=O)CCc1c(C)oc2cc(OC)c(O)cc12`, the result in experiment [7] and in experiment [8] was inactive.
Regarding `CCOC(=O)c1c(C)oc2cc(OC)c(OS(=O)(=O)O)cc12`, the result in experiment [7] and in experiment [8] was inactive.
